Measurements: ChEMBL document CHEMBL4368918, “Structure-Based Design of Inhibitors Selective for Human Proteasome β2c or β2i Subunits” (J Med Chem, 2019)
pIC50: −log10 of the molar value. The source made the active and inactive calls. No cut-off for these calls is given here.

What was measured:
[1] = molecular target: T1, Proteasome subunit beta type-10 (Homo sapiens, UniProt P40306); assay: Inhibition of 20S immunoproteasome beta 2 in human Raji cell lysates after 1 hr by competitive ABPP assay; type: subcellular, Lysate
T1 sequence (P40306 whole entry): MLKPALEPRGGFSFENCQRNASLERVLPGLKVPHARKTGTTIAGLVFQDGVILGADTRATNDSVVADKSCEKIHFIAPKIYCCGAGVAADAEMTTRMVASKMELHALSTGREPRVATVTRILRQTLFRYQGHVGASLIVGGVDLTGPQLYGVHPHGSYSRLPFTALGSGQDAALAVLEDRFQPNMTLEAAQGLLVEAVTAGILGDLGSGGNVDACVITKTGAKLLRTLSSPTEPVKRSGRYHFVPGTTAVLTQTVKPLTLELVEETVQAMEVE

[2] = molecular target: T1, Proteasome subunit beta type-10; assay: Inhibition of 20S immunoproteasome beta 2 (unknown origin) by cell based ABPP assay
How it was run: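 Living RPMI-8226 cells, (5–8) ×10^5 cells/mL, exposed to inhibitor 1 h at 37 °C, washed, lysed in digitonin buffer 1 h on ice; residual activity labelled with cocktail ABPs, SDS-PAGE in-gel fluorescence, bands divided by mock, Coomassie staining to correct loading. IC50 from mean of three independent experiments.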

[3] = molecular target: Proteasome Macropain subunit (Homo sapiens) (UniProt P49721); assay: Inhibition of Morp-Ala-Tyr(O-C2H4-BODIPY(FL))-1-DecAla-EK binding to 20S constitutive proteasome beta 2 in human Raji cell lysates at 0.3 uM in presence of 3-probe mixture by competitive ABPP assay; type: subcellular; conditions: Lysate
[4] = molecular target: T2, Proteasome subunit beta type-10 (Homo sapiens) (UniProt P40306); assay: Inhibition of Morp-Ala-Tyr(O-C2H4-BODIPY(FL))-1-DecAla-EK binding to 20S immunoproteasome beta 2 in human Raji cell lysates at 0.3 uM in presence of 3-probe mixture by competitive ABPP assay; type: subcellular; conditions: Lysate
T2 sequence (whole entry): T1 sequence (P40306 whole entry)

[5] = molecular target: T3, Proteasome subunit beta type-9 (Homo sapiens, UniProt P28065); assay: Inhibition of 20S immunoproteasome beta 1 in human Raji cell lysates after 1 hr by competitive ABPP assay; type: subcellular, Lysate
T3 sequence (P28065 whole entry): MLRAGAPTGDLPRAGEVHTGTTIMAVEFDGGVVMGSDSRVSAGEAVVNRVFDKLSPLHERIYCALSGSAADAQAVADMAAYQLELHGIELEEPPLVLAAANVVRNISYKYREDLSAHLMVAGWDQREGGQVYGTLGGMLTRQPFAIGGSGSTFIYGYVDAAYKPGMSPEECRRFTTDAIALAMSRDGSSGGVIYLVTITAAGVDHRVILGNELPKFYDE
How it was run: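 Raji cells were sonicated in 3 volumes of Tris pH 7.5 lysis buffer containing DTT, MgCl₂, sucrose, 2 mM ATP and 0.05% digitonin. Lysate (5 μg protein, in buffer with 2 mM ATP and glycerol) was preincubated with inhibitor for 1 h at 37 °C, then with a cocktail of three fluorescent ABPs for 1 h. […] In-gel fluorescence densitometry was normalized to mock. IC50 came from the mean of three experiments.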

[6] = molecular target: T1, Proteasome subunit beta type-10; assay: Inhibition of 20S immunoproteasome beta 2 in human RPMI8226 cell lysates after 1 hr by coomassie brilliant blue staining-based fluorescence assay; type: subcellular, Lysate
[7] = molecular target: T2, Proteasome subunit beta type-10 (Homo sapiens); assay: Inhibition of Morp-Ala-Tyr(O-C2H4-BODIPY(FL))-1-DecAla-EK binding to immunoproteasome beta 2 in human Raji cell lysates at 0.3 uM by competitive ABPP assay; type: subcellular; conditions: Lysate
How it was run: (§1)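 Raji lysate was preincubated with inhibitor, then labeled with the BODIPY(FL) probe alone. β2i labeling was read by in-gel fluorescence at Cy2 settings after SDS-PAGE.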

[8] = molecular target: T4, Proteasome subunit beta type-8 (Homo sapiens, UniProt P28062); assay: Inhibition of 20S immunoproteasome beta 5 in human RPMI8226 cell lysates after 1 hr by coomassie brilliant blue staining-based fluorescence assay; type: subcellular, Lysate
T4 sequence (P28062 whole entry): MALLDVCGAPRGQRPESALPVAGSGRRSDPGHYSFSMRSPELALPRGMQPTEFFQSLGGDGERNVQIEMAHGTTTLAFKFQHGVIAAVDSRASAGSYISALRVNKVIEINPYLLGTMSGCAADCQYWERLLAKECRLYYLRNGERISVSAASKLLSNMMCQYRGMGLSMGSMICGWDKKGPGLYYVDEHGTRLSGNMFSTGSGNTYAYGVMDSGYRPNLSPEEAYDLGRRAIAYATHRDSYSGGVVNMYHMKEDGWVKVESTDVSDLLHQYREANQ
How it was run: (§2)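 Living RPMI-8226 cells were grown in RPMI-1640 with 10% FCS. Cells at (5–8)×10⁵ cells/mL were exposed to inhibitor for 1 h at 37 °C, washed in PBS and lysed on ice for 1 h in digitonin/ATP buffer. Residual activity was read by cocktail-ABP labeling, SDS-PAGE and fluorescence densitometry relative to mock, with Coomassie staining correcting for loading. IC50 came from three independent experiments.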

[9] = molecular target: T5, Proteasome Macropain subunit MB1 (Homo sapiens, UniProt P28074); assay: Inhibition of 20S constitutive proteasome beta 5 chymotrypsin-like activity in human RPMI8226 cell lysates after 1 hr by coomassie brilliant blue staining-based fluorescence assay; type: subcellular, Lysate
T5 sequence (P28074 whole entry): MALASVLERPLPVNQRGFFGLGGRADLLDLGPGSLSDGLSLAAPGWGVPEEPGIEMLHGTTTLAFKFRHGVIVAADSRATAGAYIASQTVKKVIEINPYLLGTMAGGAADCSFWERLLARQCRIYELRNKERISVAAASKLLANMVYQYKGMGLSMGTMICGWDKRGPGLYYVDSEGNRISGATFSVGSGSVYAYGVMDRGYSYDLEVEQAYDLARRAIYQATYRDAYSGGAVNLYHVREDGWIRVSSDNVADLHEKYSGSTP
How it was run: as §2, with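 “Cells” for “Living RPMI-8226 cells were grown in RPMI-1640 with 10% FCS. Cells”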

[10] = molecular target: Proteasome Macropain subunit (Homo sapiens) (UniProt P49721); conditions: Raji, Lysate, 1 uM
[11] = molecular target: T2, Proteasome subunit beta type-10 (Homo sapiens); assay: Inhibition of Morp-Ala-Tyr(O-C2H4-BODIPY(FL))-1-DecAla-EK binding to 20S immunoproteasome beta 2 in human Raji cell lysates at 1 uM in presence of 3-probe mixture by competitive ABPP assay; type: subcellular; conditions: Lysate
[12] = molecular target: T3, Proteasome subunit beta type-9; assay: Inhibition of 20S immunoproteasome beta 1 in human RPMI8226 cell lysates after 1 hr by coomassie brilliant blue staining-based fluorescence assay; type: subcellular, Lysate; how it was run: as §2
[13] = molecular target: T4, Proteasome subunit beta type-8; assay: Inhibition of 20S immunoproteasome beta 5 in human Raji cell lysates after 1 hr by competitive ABPP assay; type: subcellular, Lysate
[14] = molecular target: T2, Proteasome subunit beta type-10 (Homo sapiens); assay: Inhibition of Morp-Ala-Tyr(O-C2H4-BODIPY(FL))-1-DecAla-EK binding to immunoproteasome beta 2 in human Raji cell lysates at 0.1 uM by competitive ABPP assay; type: subcellular; conditions: Lysate; how it was run: as §1

| Structure (SMILES) | pIC50 [1] | pIC50 [2] | inhibition [3] | inhibition [4] | pIC50 [5] | pIC50 [6] | inhibition [7] | pIC50 [8] | pIC50 [9] | inhibition [10] | inhibition [11] | pIC50 [12] | pIC50 [13] | inhibition [14] |
| --- | --- | --- | --- | --- | --- | --- | --- | --- | --- | --- | --- | --- | --- | --- |
| CC(C)C[C@H](NC(=O)[C@H](Cc1ccccc1)N=[N+]=[N-])C(=O)N[C@@H](C)C(=O)N[C@H](/C=C/S(C)(=O)=O)Cc1ccc(CN)cc1 | 6.85 | 6.49 | Active | Active | < 4.00 | < 5.00 | Active | < 5.00 | < 5.00 | – | – | – | – | – |
| CC(C)C[C@H](NC(=O)[C@H](Cc1ccccc1)N=[N+]=[N-])C(=O)N[C@@H](CC(C)C)C(=O)N[C@H](/C=C/S(C)(=O)=O)Cc1ccc(CN)cc1 | 7.70 | – | – | – | – | 6.39 | – | < 5.00 | – | Active | Active | < 5.00 | 5.93 | Active |
